Consider 30 sequences from the array DNA melting data of Ke et al. (doi:10.1101/2024.01.08.574731).

A short description of data set [1]: folding enthalpy; higher = less favourable; fluorescence melt of hairpins on a sequencing array, two-state fit. The following applies: sodium 0.088 M. The method in brief: (§1)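 Cy3 signals were normalised both to pre-quench Cy3 and to control constructs. They came from library hairpins carrying annealed Cy3 and quencher oligos on a sequenced MiSeq flow cell, imaged in 50 mM Na-HEPES pH 8.0, 25 mM NaCl, in 2.5 °C steps up to 60 °C. Bootstrapped two-state fits gave melting temperature and folding enthalpy, and four replicates were combined by inverse variance. Fitted temperatures were then raised by 9.35 °C to match UV melts.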

Data set [2] is described as follows: melting temperature; fluorescence melt of hairpins on a sequencing array, two-state fit, raised by 9.35 °C to match UV melts. The following applies: sodium 0.088 M. The method in brief:
as §1

For GGCTCTGGAAACAAAGCC ((((.((....)).)))), the folding enthalpy in data set [1] was -29.9 kcal/mol. Also, the Tm in data set [2] came to 38 °C.
The like results for GGCTGACCGAAAGGTGCC (((..(((....)))))) were, in that order, -24.7 kcal/mol and 52.4 °C.
On to GGCTGACGAAAGTCGCC (((.(((....)))))), for which, in data set [1], the folding enthalpy was -28.9 kcal/mol. Further, in data set [2], the Tm turned out to be 59.6 °C.
For GGCTGAGGAAACTCGGTC (.(.(((....))).).), in that order: -25 kcal/mol and 40.8 °C.
The like results for GGCTGCACGAAAGTGGCC (((..(((....)))))) were, in that order, -20 kcal/mol and 49 °C.
GGCTGCCGAAAGGCGCC (((.(((....)))))): in data set [1], the folding enthalpy was -18.9 kcal/mol. In addition, the Tm in data set [2] stood at 68.3 °C.
In the case of GGCTGCGAAAGCATAGCC ((((((....)))..))), in data set [1], the folding enthalpy is -35.5 kcal/mol. The Tm in data set [2] is 57.1 °C.
As to GGCTGCGCGAAAGCGGCC (((..(((....)))))), the folding enthalpy in data set [1] is -19.2 kcal/mol. Besides, the Tm in data set [2] was determined as 60.3 °C.
The like results for GGCTGCTCGAAAGAGGCC (((..(((....)))))) were, in that order, -19.7 kcal/mol and 43.8 °C.
The like results for GGCTGGAAACAGCC (((((....))))) were, in that order, -30.9 kcal/mol and 67.5 °C.
The like results for GGCTGGGGAAACCCAACC ((.((((....)))).)) were, in that order, -27 kcal/mol and 45.8 °C.
For GGCTGGGGAAACCTGGCC (((..((....))..))), in data set [1], the folding enthalpy was -30.6 kcal/mol. Moreover, the Tm in data set [2] turned out to be 51.7 °C.
With GGCTGTACGAAAGTAGCC (((..(((....)))))), the folding enthalpy in data set [1] was -27.5 kcal/mol. The Tm in data set [2] came out at 51.1 °C.
The like results for GGCTGTGGAAACACGGCC (((.(((....))).))) were, in that order, -46.6 kcal/mol and 60.8 °C.
The like results for GGCTTACGAAAGTAGGCC (((.(((....))).))) were, in that order, -43.6 kcal/mol and 60.1 °C.
On to GGCTTAGGAAACTAGGCC (((.(((....))).))), for which the folding enthalpy in data set [1] is -31.3 kcal/mol. For the same sequence, in data set [2], the Tm amounted to 48.7 °C.
The like results for GGCTTCGAAAGAAAAGCC ((((((....)))..))) were, in that order, -28 kcal/mol and 46.6 °C.
On to GGCTTCGAAAGAAATGCC ((((((....)))..))), for which the folding enthalpy in data set [1] was -25.3 kcal/mol. Moreover, in data set [2], the Tm is 38.5 °C.
For GGCTTCGAAAGAATCGCC ((((((....)))..))), in data set [1], the folding enthalpy was -27.7 kcal/mol. Further, in data set [2], the Tm came to 35.8 °C.
As for GGCTTCGAAAGAATGGCC ((((((....)))..))), in data set [1], the folding enthalpy was -25.2 kcal/mol. The Tm in data set [2] turned out to be 42.2 °C.
For GGCTTCGGAAACGGAGCC ((((.((....)).)))), in that order: -42.2 kcal/mol and 59.1 °C.
The like results for GGCTTGACGAAAGTCGCC (((..(((....)))))) were, in that order, -14.5 kcal/mol and 55.2 °C.
The like results for GGCTTGGGAAACCAGGTC (.(.(((....))).).) were, in that order, -23.2 kcal/mol and 37 °C.
Turning to GGCTTGTCGAAAGACGCC (((..(((....)))))), in data set [1], the folding enthalpy was -18.5 kcal/mol. The Tm in data set [2] turned out to be 49.9 °C.
For GGCTTTCGAAAGAACGCC (((.(((....))).))), in that order: -39.3 kcal/mol and 50.2 °C.
GGCTTTGGAAACAAGGTC (.(.(((....))).).): the folding enthalpy in data set [1] was -13.9 kcal/mol. The Tm in data set [2] stood at 32.2 °C.
GGCTTTGGAAACAGAGTC (.((.((....)).)).): in data set [1], the folding enthalpy is -10.1 kcal/mol. In data set [2], the Tm was 29.3 °C.
The like results for GGGAAAACGAAAGTTCCC (((..(((....)))))) were, in that order, -27.1 kcal/mol and 43.5 °C.
In the case of GGGAAACGAAAGTTCCC (((.(((....)))))), the folding enthalpy in data set [1] is -28 kcal/mol. Besides, the Tm in data set [2] stood at 53.4 °C.
For the sequence GGGAAAGCGAAAGCTCCC (((..(((....)))))), the folding enthalpy in data set [1] is -20.9 kcal/mol. For the same sequence, the Tm in data set [2] came to 51.8 °C.
